From ChEMBL document CHEMBL4813972, “A grafted peptidomimetic for EGFR heterodimerization inhibition: Implications in NSCLC models” (Eur J Med Chem, 2021)
Active and inactive are the calls of the source. The calls are words filed in the database; no cut-off is given here.

Assays:
[1] = tested on: MCF-10A; experiment: Cytotoxicity against human MCF-10A cells assessed as cell growth inhibition incubated for 72 hrs by cell titer glo assay; assay type: cell-based
Procedure, shortened: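 Cells seeded at 1×10^4 per well, left overnight at 37 °C/5% CO2, then exposed to a concentration series of peptide (up to 200, down to 0.01 μM) for 72 h. 1% SDS and 1% DMSO served as controls. Cells were PBS-washed, CellTiter-Glo added and luminescence read. IC50 taken from three independent experiments per cell line.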

[2] = Toxicity in Foxn1nu/Foxn1+ mouse xenografted with human A549 cells harbouring KRAS mutant/wild type EGFR assessed as hyper-chromatic nuclei in lung at 6 mg/kg, iv administered twice a week for 5 weeks; conditions: in vivo, 840 h
[3] = tested on: A549; experiment: Antitumor activity in Red-Fluc transfected human A549 cells harbouring KRAS mutant/wild type EGFR xenografted in Foxn1nu/Foxn1+ mouse assessed as reduction in tumor growth by measuring relative luminescence intensity at 6 mg/kg, iv treated twice a week measured after 2 weeks relative to vehicle; assay type: functional, organism-based
[4] = Thermal stability of compound at 15 uM incubated at 25 to 75 degC by MALDI-TOF analysis; assay type: physicochemical
Procedure, shortened: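 Peptide at 15 μM in acetonitrile heated from 25 to 75 °C. Mass checked at 25, 50 and 70 °C and at the end of the run.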

[5] = biological target: Receptor tyrosine-protein kinase erbB-2 (Homo sapiens) (UniProt P04626); experiment: Binding affinity to HER2 domain IV (unknown origin) by SPR analysis
[6] = tested on: Calu-3; experiment: Antitumor activity in human Calu-3 cells xenografted in Foxn1nu/Foxn1+ mouse assessed as reduction in tumor growth at 8 mg/kg, IT(Intratumoral) administered thrice a week for 21 days and measured on day 21 relative to control; assay type: functional, organism-based; conditions: time 21.0 day
[7] = biological target: Receptor tyrosine-protein kinase erbB-2 (Homo sapiens) (UniProt P04626); experiment: Inhibition of HER2 ECD in human A549 cells assessed as reduction in HER2 intracellular kinase domain phosphorylation at 1 uM incubated for 40 hrs by Western blot analysis; assay type: cell-based
[8] = Toxicity in Foxn1nu/Foxn1+ mouse xenografted with human Calu-3 cells assessed as effect on body weight at 8 mg/kg, IT(Intratumoral) administered thrice a week for 28 days and measured on day 28; assay type: organism-based; conditions: in vivo, other, 672 h, time 28 day
[9] = tested on: Mus musculus; experiment: In vivo inhibition of HER2/HER3 dimerization in human A549 cells harbouring KRAS mutant/wild type EGFR xenografted in Foxn1nu/Foxn1+ mouse by measuring reduction in red fluorescence at 6 mg/kg, iv administered twice a week for 5 weeks by proximity ligation assay; assay type: functional, organism-based
Procedure, shortened: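 Lung tumor sections from the A549-Red-FLuc i.v. metastasis mice (6 mg/kg i.v. twice weekly; sacrificed day 35). FFPE sections had citrate pH 6.0 antigen retrieval at 100 °C, peroxidase and serum blocking, primaries overnight at 4 °C, and PLA probes for EGFR:HER2 and HER2:HER3. Red fluorescence imaged at 40×.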

[10] = Toxicity in Foxn1nu/Foxn1+ mouse xenografted with human Calu-3 cells assessed as clinical observation at 8 mg/kg, IT(Intratumoral) administered thrice a week for 28 days and measured on day 28; assay type: organism-based; conditions: in vivo, other, 672 h, time 28 day
[11] = tested on: NCI-H1975; experiment: Synergistic antiproliferative activity against human NCI-H1975 cells assessed as combination index after 72 hrs in presence of erlotinib by cell titer glo assay; assay type: functional

Receptor tyrosine-protein kinase erbB-2 (Homo sapiens), sequence (P04626 whole entry, the tested form may be a part): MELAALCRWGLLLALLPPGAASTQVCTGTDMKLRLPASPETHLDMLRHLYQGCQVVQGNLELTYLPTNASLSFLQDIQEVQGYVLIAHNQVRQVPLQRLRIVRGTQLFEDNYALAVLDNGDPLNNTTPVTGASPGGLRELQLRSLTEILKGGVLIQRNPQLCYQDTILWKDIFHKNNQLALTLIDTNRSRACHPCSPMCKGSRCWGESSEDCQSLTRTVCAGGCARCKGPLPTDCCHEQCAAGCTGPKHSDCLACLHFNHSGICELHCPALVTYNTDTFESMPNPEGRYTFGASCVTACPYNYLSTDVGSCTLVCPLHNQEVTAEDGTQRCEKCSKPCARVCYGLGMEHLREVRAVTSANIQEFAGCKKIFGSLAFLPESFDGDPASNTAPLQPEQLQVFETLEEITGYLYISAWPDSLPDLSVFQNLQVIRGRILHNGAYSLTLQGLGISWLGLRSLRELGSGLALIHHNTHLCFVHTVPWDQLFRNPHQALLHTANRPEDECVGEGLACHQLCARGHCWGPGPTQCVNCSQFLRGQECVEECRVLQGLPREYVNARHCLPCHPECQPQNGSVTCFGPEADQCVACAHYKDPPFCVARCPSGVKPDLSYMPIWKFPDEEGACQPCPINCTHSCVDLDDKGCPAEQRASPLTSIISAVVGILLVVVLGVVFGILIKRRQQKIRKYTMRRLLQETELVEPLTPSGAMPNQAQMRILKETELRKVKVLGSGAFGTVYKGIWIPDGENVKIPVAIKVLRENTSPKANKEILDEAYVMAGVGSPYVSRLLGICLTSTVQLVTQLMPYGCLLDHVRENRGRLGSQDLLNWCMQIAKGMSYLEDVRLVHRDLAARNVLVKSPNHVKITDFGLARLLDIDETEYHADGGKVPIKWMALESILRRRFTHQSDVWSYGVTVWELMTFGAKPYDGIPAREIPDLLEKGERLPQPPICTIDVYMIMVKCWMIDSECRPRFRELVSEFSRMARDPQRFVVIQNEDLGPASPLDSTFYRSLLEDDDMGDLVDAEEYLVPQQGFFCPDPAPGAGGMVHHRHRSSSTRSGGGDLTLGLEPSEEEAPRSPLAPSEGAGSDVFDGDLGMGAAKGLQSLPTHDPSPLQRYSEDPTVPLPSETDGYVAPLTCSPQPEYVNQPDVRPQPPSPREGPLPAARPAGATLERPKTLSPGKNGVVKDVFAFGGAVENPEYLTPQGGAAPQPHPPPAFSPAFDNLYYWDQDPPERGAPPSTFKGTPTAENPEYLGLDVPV

Stabilty [4]: Stable
Activity [5]: Dose-Dependent Effect
inhibition [7]: Active
Structure (SMILES): CC[C@H](C)[C@H]1C(=O)NC(=O)[C@H](CCCNC(=N)N)NC(=O)C[C@@H](c2cccc3ccccc23)NC(=O)N[C@H]2CSSC[C@H](NC(=O)C[C@@H](c3cccc4ccccc34)NC(=O)[C@H](CCCNC(=N)N)NC(=O)[C@@H]3CCCN3C(=O)[C@@H]3CCCN13)C(=O)N[C@@H](Cc1ccccc1)C(=O)N1CCC[C@H]1C(=O)N[C@@H](CC(=O)O)C(=O)NC(=O)[C@H](CC(=O)O)NC(=O)[C@H](Cc1ccccc1)NC2=O
IC50 [1]: > 40 µM
Activity [2]: Non-Toxic
Activity [3]: Active
Activity [6]: Active
Activity [8]: Non-Toxic
inhibition [9]: Active
Activity [10]: Non-Toxic
CI [11]: 0.76
